Test [1] has as its target T1, Retinoic acid receptor alpha (Homo sapiens, UniProt P10276).
T1 sequence (P10276 whole entry): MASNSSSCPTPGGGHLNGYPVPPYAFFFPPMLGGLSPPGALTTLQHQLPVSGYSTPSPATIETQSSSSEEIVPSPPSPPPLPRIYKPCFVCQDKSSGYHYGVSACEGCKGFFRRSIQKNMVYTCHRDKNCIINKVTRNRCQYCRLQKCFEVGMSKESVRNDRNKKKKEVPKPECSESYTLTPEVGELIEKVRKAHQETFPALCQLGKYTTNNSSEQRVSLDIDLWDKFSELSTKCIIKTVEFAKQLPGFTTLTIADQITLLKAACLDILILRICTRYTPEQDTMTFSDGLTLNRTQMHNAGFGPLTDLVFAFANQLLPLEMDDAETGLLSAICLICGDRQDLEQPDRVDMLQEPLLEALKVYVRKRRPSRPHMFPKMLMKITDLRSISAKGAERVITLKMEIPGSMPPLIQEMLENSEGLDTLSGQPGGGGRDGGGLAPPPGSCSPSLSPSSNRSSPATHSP
The test is described as follows: Binding affinity for retinoic acid receptor alpha (RARalpha), using 9-cis-[3H]-retinoic acid. The method in brief:
(§1)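 Scintillation proximity binding assay; Ki from competition of 2.5 nM 9-cis-RA at RXRα and RARα, with test compound up to 10 µM.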

Test [2] addresses T2, Retinoic acid receptor RXR-alpha (Homo sapiens, UniProt P19793).
T2 sequence (P19793 whole entry): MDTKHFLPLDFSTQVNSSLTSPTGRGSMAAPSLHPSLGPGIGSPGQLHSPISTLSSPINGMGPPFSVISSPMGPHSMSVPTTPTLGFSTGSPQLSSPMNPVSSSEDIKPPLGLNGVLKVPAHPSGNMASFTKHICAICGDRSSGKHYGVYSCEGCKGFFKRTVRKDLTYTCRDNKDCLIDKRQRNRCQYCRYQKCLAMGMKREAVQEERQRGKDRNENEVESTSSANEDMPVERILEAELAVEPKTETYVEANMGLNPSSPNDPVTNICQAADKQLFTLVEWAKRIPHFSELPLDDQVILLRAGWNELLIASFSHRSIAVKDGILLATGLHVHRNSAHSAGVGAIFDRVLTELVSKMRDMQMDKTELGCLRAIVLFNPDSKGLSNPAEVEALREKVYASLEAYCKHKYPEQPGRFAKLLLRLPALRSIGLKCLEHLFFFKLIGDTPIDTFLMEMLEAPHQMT
The test is described as follows: Binding affinity for retinoid X receptor alpha (RXRalpha), using 9-cis-[3H]-retinoic acid. The gist of the method:
as §1

Test [3] deals with T2, Retinoic acid receptor RXR-alpha. The test is described as follows: Effective concentration for Retinoid X receptor alpha activity in CV-1 cells. The format is functional, cell-based. The gist of the method:
(§2)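 CV-1 monkey kidney cells transiently transfected with a full-length hRXRα expression vector (RXRα) or a GAL4-hRARα vector (RARα), each with an RXRα- or RARα-responsive reporter gene construct. Top concentration 10 µM; EC50 calculated from the reporter response.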

The target in test [4] is T1, Retinoic acid receptor alpha. The test is described as follows: Effective concentration for Retinoic acid receptor alpha activity in CV-1 cells. The format is functional, cell-based. The gist of the method: as §2
The target of test [5] is T2, Retinoic acid receptor RXR-alpha. As to the kind of experiment: Effective concentration for Retinoid X receptor alpha activity in CV-1 cells; Partial agonist. The format is functional, cell-based. The gist of the method:
as §2

One may read the Ki as a dissociation constant, usually derived from enzyme kinetics or from competition with a known ligand. The low end stands for a stronger hold on the target, the high end for a looser hold on the target. Usually EC50 stands for the concentration needed to bring the measured effect to its halfway point. A low value points to an effect from little substance.

Some results are limits rather than exact numbers.

`CN1Cc2oc(/C=C/C(=O)O)cc2C(c2ccc3c(c2)C(C)(C)CCC3(C)C)C1` (centres undefined): the Ki in test [1] is > 1000 nM; in test [2], 79 nM. It took 70 nM to reach a half-maximal effect in test [3] (EC50).

Regarding `CC(=CC(=O)O)c1cc2c(o1)CCCC2c1ccc2c(c1)C(C)(C)CCC2(C)C` (centres undefined), the Ki in test [1] was > 1000 nM; in test [2], 63 nM. In addition, the EC50 in test [4] is > 10000 nM; in test [3], 60 nM.

In test [2], `O=C1NC(=O)/C(=C/c2ccc(-c3cccc(Br)c3)o2)S1` displayed a Ki of 1500 nM.

As to `COc1cc2c(cc1C1CCCc3oc(/C=C/C(=O)O)cc31)C(C)(C)CCC2(C)C` (centres undefined), the Ki in test [1] is > 1000 nM; in test [2] it was 20 nM. Also, the figures for the EC50 in test [4] and in test [5] were > 10000 nM and 48 nM, respectively.

As to `CC1(C)CCC(C)(C)c2cc(C3CCCc4oc(/C=C5/SC(=O)NC5=O)cc43)ccc21` (centres undefined), the Ki in test [1] is > 1000 nM; in test [2], 20 nM. Moreover, the concentration for a half-maximal effect (EC50) in test [4] was > 10000 nM; in test [3], 4 nM.

Consider `Cc1cc2c(cc1C1CCCc3oc(/C=C/C(=O)O)cc31)C(C)(C)CCC2(C)C` (centres undefined), for which the Ki in test [1] was > 1000 nM; in test [2] it was 40 nM. The EC50 in test [4] was > 10000 nM; in test [3], 29 nM.

Regarding `CC1(C)CCC(C)(C)c2cc(C3CCCc4oc(C(=O)O)cc43)ccc21` (centres undefined), the results for the Ki in test [1] and in test [2] were > 1000 nM and > 3000 nM, respectively. Further, the EC50 in test [3] was > 10000 nM.

For `CC1(C)CCC(C)(C)c2cc(C3CCCc4sc(CCC(=O)O)cc43)ccc21` (centres undefined), the Ki is > 1000 nM in test [1] and 200 nM in test [2]. Moreover, the concentration giving a half-maximal response (EC50) is > 10000 nM in test [4] and 97 nM in test [3].

`CC1(C)CCC(C)(C)c2cc(-c3ccc(/C=C/C(=O)O)o3)ccc21`: the Ki was 93 nM in test [1] and > 1000 nM in test [2].
